From PubChem
An excerpt weighted towards active compounds, which were near 1.5% of everything screened.
APJ agonist – activates the human apelin receptor APJ | CHO-K1 APJ PathHunter beta-arrestin, luminescence; 0% DMSO wells, 100% apelin | activation, % at 20 µM | 330,000 compounds, 0.11% hits | AID 2520;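 active = activation more than six SD over the plate average, tested at 20 µM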
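Material: CHO-K1 APJ beta-arrestin complementation cell line; Input: cell density 1000 per well; Incubation: compound stimulation 90 min at 25 °C, detection 60 min; Signal: luminescence from split beta-galactosidase complementation, Galacton Star/Emerald II substrate; Controls: DMSO-only wells as negative, 10 nM Apelin-13 as positive control.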
APJ antagonist – APJ receptor antagonism; P35414; CHO-K1 APJ beta-arrestin complementation, luminescence; 330,000 compounds, 0.32% hits; inhibition, % at 20 µM; AID 2521;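 active = inhibition above about 40% at 20 µM, limit read from the data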;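 also: cells challenged with 10 nM apelin-13 agonist together with compound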
EBI2 antag – EBI2 (human) antagonism. P32249. EBI2 beta-arrestin recruitment, luminescence, 7a,25-OHC stimulated. inhibition, % at 5 µM. 360,000 compounds, 0.81% hits; in the data active = inhibition above about 38%;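 also: enzyme fragment complementation signal reports receptor beta-arrestin coupling in cells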
Target sequence (P32249 whole entry, looked up, the tested form may be a part): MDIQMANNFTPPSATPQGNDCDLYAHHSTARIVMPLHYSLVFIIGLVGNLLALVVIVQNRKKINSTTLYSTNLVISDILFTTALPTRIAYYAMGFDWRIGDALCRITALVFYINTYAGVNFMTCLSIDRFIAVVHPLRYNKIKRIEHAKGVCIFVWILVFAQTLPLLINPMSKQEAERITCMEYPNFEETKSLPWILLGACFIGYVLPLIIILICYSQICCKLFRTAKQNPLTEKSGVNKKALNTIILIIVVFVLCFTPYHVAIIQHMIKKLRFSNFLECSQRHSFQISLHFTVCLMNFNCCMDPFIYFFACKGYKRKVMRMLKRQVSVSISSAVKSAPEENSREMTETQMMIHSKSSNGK
CCR6 antagonist – blocks CCL20-driven beta-arrestin recruitment at human CCR6; 340,000 compounds, 0.49% hits; CHO-K1 CCR6 PathHunter beta-arrestin, luminescence, CCL20-stimulated; inhibition, % at 20 µM;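 active = compounds whose inhibition of the agonist-driven luminescence signal at 20 µM reaches about 50%, limit read from the data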;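 also: cells stimulated with CCL20 at 14 nM final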
CXCR6 block – blocks human CXCR6 beta-arrestin recruitment; 360,000 compounds, 0.36% hits; AID 602244; O00574; inhibition, % at 20 µM; CHO-K1 PathHunter CXCR6 beta-arrestin, luminescence; in the data active = inhibition above about 34%, passing the limit was not always enough;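 also: antagonist mode with CXCL16 agonist at 10 nM final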
APJ antag confirm – APJ receptor antagonism confirmation; 950 compounds, 66% hits; APJ beta-arrestin recruitment, luminescence, antagonist mode; AID 2766; shares compounds with APJ antagonist; inhibition, % at 20 µM; in the data active = inhibition above about 50%
Large screens that a line does not name were inactive (follow-up assays come after a bar, where shown).

O=C(Nc1ccccc1N1CCN(C(=O)c2ccccc2)CC1)c1ccccc1Cl	APJ antagonist 80 | APJ antag confirm inactive
C=CCn1c(-c2cccc3ccccc23)n[nH]c1=S	APJ antagonist 43 | APJ antag confirm inactive
NS(=O)(=O)c1ccc(NNC(=O)c2ccc(Br)o2)c([N+](=O)[O-])c1	APJ antagonist 52, CCR6 antagonist 69 | APJ antag confirm 82
Nc1c(C(=O)NCc2ccc3c(c2)OCO3)nnn1-c1ccc(OC(F)(F)F)cc1	none
O=C(CCC(=O)OCC(=O)c1cccc([N+](=O)[O-])c1)Nc1ccccc1Cl	APJ antagonist 68.3, CCR6 antagonist 61.5 | APJ antag confirm 111.7
CCOc1ccc(NC(=O)c2cc3ccccc3cc2O)cc1	none
CC(C)c1cccc(C2=CC(=O)C[C@H](c3ccc(F)cc3)C2)c1	none
N#Cc1cc2c(=O)n3ccccc3nc2n(-c2ccccc2Cl)c1=O	none
Cn1c(=O)oc2cc(S(=O)(=O)NCCC(=O)N3CCc4ccccc43)ccc21	none
COCCNC(=O)c1cc2cc(Cl)cc(Cl)c2oc1=O	none
C[C@@H]1COc2cc(N3CC[C@H](O)C3)ccc2S(=O)(=O)N1	none (no result: APJ agonist, APJ antagonist, CCR6 antagonist)
S=C(N/N=C/c1ccc(Br)cc1)N1CCCCC1	none
O=c1c2cc(Br)ccc2[nH]c(=S)n1Cc1ccccn1	APJ antagonist 59, CCR6 antagonist 56, CXCR6 block 51 | APJ antag confirm 93
COC(=O)C1=CN(c2ccccc2OC)C(N)=C(C#N)C1c1cccc([N+](=O)[O-])c1 (stereo not drawn)	none (no result: APJ agonist, APJ antagonist, CCR6 antagonist, CXCR6 block)
Cc1ccc(C(=O)COC(=O)CN2C(=O)C3CC=CCC3C2=O)cc1[N+](=O)[O-] (stereo not drawn)	APJ antagonist 45 | APJ antag confirm 79
CCn1nc(C)cc1-c1nnc(Sc2ncc([N+](=O)[O-])s2)n1C	APJ antagonist 57, CCR6 antagonist 97, CXCR6 block 84 | APJ antag confirm 65
COc1ccc(S(=O)(=O)N2CCC(=O)N2)cc1	APJ antagonist 46 | APJ antag confirm inactive
CCOc1ccc(N(CC(=O)NC2CCCC2)C(=O)CSc2nnc(COc3ccccc3)o2)cc1	none
CC[N+](CC)(CC#Cc1ccccc1)CC(=O)c1ccc(Cl)cc1	APJ antagonist 77, CCR6 antagonist 69 | APJ antag confirm inactive
Cn1c(C(=O)N2CCN(c3ccccn3)CC2)cc2ccccc21	none
COc1ccccc1C(=O)N1CCN(C(=O)[C@H]2O[C@@H](n3ccc(N)nc3=O)[C@H](O)[C@@H]2O)CC1	none (no result: APJ agonist, APJ antagonist, CCR6 antagonist)
CCCCOc1ccc(/C=C/C(=O)NC2=Nc3ccccc3NC(C)=C2C(=O)OCC)cc1OC	none
CC1CC(=O)Nc2ccccc2N1S(=O)(=O)c1ccccc1 (stereo not drawn)	APJ antagonist 60 | APJ antag confirm inactive
CC(=O)Nc1ccc(NCc2cccs2)cc1	APJ antagonist 104 | APJ antag confirm inactive
COc1ccc(OCCN2CCN(C(=O)c3ccc(OC)cc3)CC2)cc1	none
CN(C)S(=O)(=O)n1cc(/C=C(\NC(=O)c2ccccc2F)C(=O)N2CCOCC2)c2ccccc21	none
O=[N+]([O-])c1ccc(N/N=C/c2c[nH]c3ccccc23)cc1	APJ antagonist 43, EBI2 antag 42, CCR6 antagonist 58 | APJ antag confirm 79
Cc1ccc(C(=O)Sc2cccccc2=O)cc1	APJ antagonist 85, EBI2 antag 67, CCR6 antagonist 92, CXCR6 block 84 | APJ antag confirm 102
O=C(CN1C(=O)C2C3C=CC(C3)C2C1=O)OCC(=O)c1ccc(Cl)c([N+](=O)[O-])c1 (stereo not drawn)	APJ antagonist 81, CCR6 antagonist 71, CXCR6 block 48 | APJ antag confirm 143
O=C(CNS(=O)(=O)c1ccccc1)OCC(=O)c1cccc([N+](=O)[O-])c1	APJ antagonist 46 | APJ antag confirm 87
O=C(C[n+]1ccc(-c2cc(C(=O)Nc3cccc(C(F)(F)F)c3)c3ccccc3n2)cc1)c1cccc([N+](=O)[O-])c1	APJ antagonist 52.0 | APJ antag confirm 63.1
Nc1nc2ccccc2[nH]1	none
Cc1cccc(C)c1NC(=O)C(c1ccncc1)n1c(=O)c(-c2cc3ccccc3[nH]2)nc2ccccc21 (stereo not drawn)	none (no result: APJ agonist, APJ antagonist, CCR6 antagonist, CXCR6 block)
